# According to the RNAGym collection of RNA variant scans (doi:10.1002/anie.201605470):
# B1: Osa-1-4 twister ribozyme (parent)
# chain: CCGCCUAACACUGCCAAUGCCGGUCCCAAGCCCGGAUAAAAGUGGAGGGGGCGG
# Variants of: B1
# Experiment: self-cleavage, relative activity (ratio to wild type); higher = more cleavage; co-transcriptional
# In short: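 A DNA template encoding a 54-nucleotide twister ribozyme from Oryza sativa was made so that each of the 48 positions downstream of the cleavage site carried 97 % wild-type base and 1 % of each other base. Transcription in vitro ran for 2 h at 37 °C, during which the ribozyme could cleave itself. Reverse transcription used a template-switching oligonucleotide, and the products were PCR-amplified and deep-sequenced. Each read was scored as cleaved or uncleaved by whether upstream sequence was present, and relative activity is the fraction cleaved normalised to wild type.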
row,Variant,self-cleavage
1,CCGCCUAACACUGCCAAUGCCGGUCCCAAGCCGGGAUAGAAGUGGAGGGGGCGG,0.07
2,CCGCCUAACACUGCCAAUGCCGGUCCCAAGCCUGGAUAGAAGUGGAGGGGGCGG,0.63
3,CCGCCUAACACUGCCAAUGCCGGUCCCAAGCCAGGAUAGAAGUGGAGGGGGCGG,0.08
4,CCGCCUAACACUGCGAAUGCCGGUCCCAAGCCCGGAUAGAAGUGGAGGGGGCGG,0.31
5,CCGCCUAACACUGCAAAUGCCGGUCCCAAGCCCGGAUAGAAGUGGAGGGGGCGG,0.41
6,CCGCCUAACACUGCUAAUGCCGGUCCCAAGCCCGGAUAGAAGUGGAGGGGGCGG,0.21
7,CCGCCUAACACUGCCAAUGCCGGUCCCAAGCCCGGAUAGAAGUGGAGGGUGCGG,1
8,CCGCCUAACACUGCCAAUGCCGGUCCCAAGCCCGGAUAGAAGUGGAGGGCGCGG,0.84
9,CCGCCUAACACUGCCAAUGCCGGUCCCAAGCCCGGAUAGAAGUGGAGGGAGCGG,0.72
10,CCGCCUAACACUGCCAAUGCCGGUCCCAAGUCCGGAUAGAAGUGGAGGGGGCGG,0.56
11,CCGCCUAACACUGCCAAUGCCGGUCCCAAGGCCGGAUAGAAGUGGAGGGGGCGG,0.1
12,CCGCCUAACACUGCCAAUGCCGGUCCCAAGACCGGAUAGAAGUGGAGGGGGCGG,0.03
13,CCGCCUAACACUGCCAAUGCCGGUCCCAAGCCCGGAUAGAAGUCGAGGGGGCGG,0.93
14,CCGCCUAACACUGCCAAUGCCGGUCCCAAGCCCGGAUAGAAGUUGAGGGGGCGG,0.89
15,CCGCCUAACACUGCCAAUGCCGGUCCCAAGCCCGGAUAGAAGUAGAGGGGGCGG,0.85
16,CCGCCUAACACUGCCAAUGCCGGUCCCAAGCCCGGAUAGAAGUGGGGGGGGCGG,0.06
17,CCGCCUAACACUGCCAAUGCCGGUCCCAAGCCCGGAUAGAAGUGGCGGGGGCGG,0.05
18,CCGCCUAACACUGCCAAUGCCGGUCCCAAGCCCGGAUAGAAGUGGUGGGGGCGG,0.09
19,CCGCCUAACACUGCCAAUGCCGGUCCCAAGCCCGGAUAGAUGUGGAGGGGGCGG,0.95
20,CCGCCUAACACUGCCAAUGCCGGUCCCAAGCCCGGAUAGACGUGGAGGGGGCGG,0.6
21,CCGCCUAACACUGCCAAUGCCGGUCCCAAGCCCGGAUAGAGGUGGAGGGGGCGG,0.46
22,CCGCCUAACACUGCCAAUGCCGGUCACAAGCCCGGAUAGAAGUGGAGGGGGCGG,0.06
23,CCGCCUAACACUGCCAAUGCCGGUCGCAAGCCCGGAUAGAAGUGGAGGGGGCGG,0.25
24,CCGCCUAACACUGCCAAUGCCGGUCUCAAGCCCGGAUAGAAGUGGAGGGGGCGG,0.55

row,Variant,self-cleavage
1,CCGCCUAACACUGCCAAUGCCGGUCCCAAGCCCGGAUAGAAGUGGAGUGGGCGG,0.07
2,CCGCCUAACACUGCCAAUGCCGGUCCCAAGCCCGGAUAGAAGUGGAGAGGGCGG,0.1
3,CCGCCUAACACUGCCAAUGCCGGUCCCAAGCCCGGAUAGAAGUGGAGCGGGCGG,0.08
4,CCGCCUAACACUGCCAAUGCCGGUUCCAAGCCCGGAUAGAAGUGGAGGGGGCGG,0.53
5,CCGCCUAACACUGCCAAUGCCGGUGCCAAGCCCGGAUAGAAGUGGAGGGGGCGG,0.07
6,CCGCCUAACACUGCCAAUGCCGGUACCAAGCCCGGAUAGAAGUGGAGGGGGCGG,0.07
7,CCGCCUAACACUGCCAAUGCCGGUCCCAAGCCCGGAUAGAAGUGGAGGGGGAGG,0.97
8,CCGCCUAACACUGCCAAUGCCGGUCCCAAGCCCGGAUAGAAGUGGAGGGGGGGG,0.98
9,CCGCCUAACACUGCCAAUGCCGGUCCCAAGCCCGGAUAGAAGUGGAGGGGGUGG,1.04
10,CCGCCUAACACUGCCAAUGCCGGUCCCAAGCCCGGAUAGAAGUGCAGGGGGCGG,0.07
11,CCGCCUAACACUGCCAAUGCCGGUCCCAAGCCCGGAUAGAAGUGAAGGGGGCGG,0.13
12,CCGCCUAACACUGCCAAUGCCGGUCCCAAGCCCGGAUAGAAGUGUAGGGGGCGG,0.08
13,CCGCCUAACACUGCCAAUGCCGGUCCCAAACCCGGAUAGAAGUGGAGGGGGCGG,0.05
14,CCGCCUAACACUGCCAAUGCCGGUCCCAACCCCGGAUAGAAGUGGAGGGGGCGG,0.05
15,CCGCCUAACACUGCCAAUGCCGGUCCCAAUCCCGGAUAGAAGUGGAGGGGGCGG,0.04
16,CCGCCUAACACUGCCAAUGCCGGUCCCAAGCCCGGAUAGAAGUGGAGGGGGCGA,0.79
17,CCGCCUAACACUGCCAAUGCCGGUCCCAAGCCCGGAUAGAAGUGGAGGGGGCGC,0.76
18,CCGCCUAACACUGCCAAUGCCGGUCCAAAGCCCGGAUAGAAGUGGAGGGGGCGG,0.09
19,CCGCCUAACACUGCCAAUGCCGGUCCGAAGCCCGGAUAGAAGUGGAGGGGGCGG,0.07
20,CCGCCUAACACUGCCAAUGCCGGUCCUAAGCCCGGAUAGAAGUGGAGGGGGCGG,0.11
21,CCGCCUAACAGUGCCAAUGCCGGUCCCAAGCCCGGAUAGAAGUGGAGGGGGCGG,0.51
22,CCGCCUAACAAUGCCAAUGCCGGUCCCAAGCCCGGAUAGAAGUGGAGGGGGCGG,0.62
23,CCGCCUAACAUUGCCAAUGCCGGUCCCAAGCCCGGAUAGAAGUGGAGGGGGCGG,0.93
24,CCGCCUAAGACUGCCAAUGCCGGUCCCAAGCCCGGAUAGAAGUGGAGGGGGCGG,0.66
